Most compounds without a hit are left out; they make up all but 4.4% or so of the library.
T cruzi inh: T. cruzi replication inhibition; T. cruzi beta-gal in NIH3T3, luminescence, 90 h; inhibition, % (concentration not given with the values); 300,000 compounds, 1.4% hits;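 active = mean inhibition across valid replicates above about 55%, limit read from the data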;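 also: signal also drops with host cell toxicity which is not excluded here; 0% = plate median of DMSO wells and 100% = zero luminescence signal; higher percent means less beta-gal luminescence so fewer parasites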
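Material: NIH/3T3 host cells with β-galactosidase reporter T. cruzi; Input: 5,000 host fibroblasts per well; Medium: DMEM, 2% fetal bovine serum; Compound: 50 nL DMSO compound solution per well; Schedule: 3 h host attachment, then at least 90 h co-culture; Detection: luminescent β-galactosidase signal after 60 min lysis.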
Calb FLC: C. albicans growth modulation with fluconazole; 300,000 compounds, 0.57% hits; growth inhibition, % (test concentration not listed); C. albicans CaCi-2 + fluconazole, Alamar Blue growth, 48 h;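 active = growth inhibition above about 58% in most replicates, limit read from the data, passing the limit was not always enough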;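 also: all wells also contain fluconazole at 8 µg/ml as a sub-toxic cotreatment; 0% = median of DMSO wells and 100% = median of geldanamycin control wells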
HIF activator: HIF pathway transcriptional activation | 300,000 compounds, 0.32% hits | activation, % at 7.5 µM (by protocol) | U2OS HRE-luciferase reporter, luminescence; normalized: DMSO 0%, desferrioxamine 100% | AID 1910;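 active = mean activation of at least 10% of the iron chelator positive control signal, with at least half of replicates also reaching 10%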
HSF1 activator: increases HSF-1 driven luciferase reporter signal; NIH3T3-HGL HSF-1 luciferase reporter, MG132, 8 h; 100% = twice DMSO control signal; activation, % at 9 µM; 300,000 compounds, 1.7% hits;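 active = mean replicate activation of at least 50% with a set share of replicates each reaching 50%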;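 also: 0% = median of the neutral control wells and 100% = twice that signal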
HSF1 inhib: HSF1 inhibition | NIH3T3-HGL HSE-luciferase, MG132-induced, luminescence 8 h; stronger effect = lower value | activity change, negative = inhibition, % at 7.5 µM (by protocol) | 300,000 compounds, 0.77% hits | AID 2098;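 active = more than half of replicate wells show activity change below -50%, luminescence cut by over half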;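 also: luciferase reports HSF-1 transcriptional activity via heat shock element; 0% = median of DMSO wells and -100% = zero luminescence signal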
The depositor's hits bear a star; ? = inconclusive; nt = no result shown.

SMILES	T cruzi inh	Calb FLC	HIF activator	HSF1 activator	HSF1 inhib
NS(=O)(=O)c1ccc(CCNC(=O)c2ccc([N+](=O)[O-])s2)cc1	45	0	-1	94*	44
COCCn1c(=O)[nH]c2cc(C(=O)N3CCN(c4cccc(Cl)c4)CC3)ccc2c1=O	29	1	-4	53*	18
Cc1nn(Cc2ccccc2)c(C)c1NC(=O)c1ccc([N+](=O)[O-])cc1[N+](=O)[O-]	56*	4	-2	-2	-1
CC1=C(C(=O)N2CCOCC2)C(c2ccc(C)cc2)NC(=S)N1 (stereo not given)	-14	nt	0	-2	-4
COc1ccc2nc(COC(=O)c3cccc([N+](=O)[O-])c3)c(C(C)=O)[n+]([O-])c2c1	-24	0	0	-4	-7
COc1ccc(CCC(=O)OCC(=O)N(CC(C)C)c2c(N)n(Cc3ccccc3)c(=O)[nH]c2=O)cc1	-2	-3	0	12	3
Cc1cccc2cc(CN(CC3CCCO3)C(=S)NCc3ccco3)c(=O)[nH]c12 (stereo not given)	4	-11	0	16	2
COc1ccc(/C(N)=N/OC(=O)c2c(-c3ccccc3Cl)noc2C)cc1OC	57*	-3	0	-3	-3
CCOC(=O)C1(C)NC(c2ccc(OC)cc2OC)C2C(=O)N(CC)C(=O)C21 (stereo not given)	-20	-2	528*	12	2
O=C(O)/C=C/c1ccc(Oc2ncccn2)cc1	-19	8	-2	0	1
COc1cccc(NC(=O)CSc2nnc(-c3cc(C)n(-c4ccccc4)c3C)o2)c1	0	9	0	-66	-53*
COc1ccc(NC(=S)NC(NC(=O)c2ccccc2Cl)C(Cl)(Cl)Cl)c([N+](=O)[O-])c1 (stereo not given)	12	-11	0	28	20
O=C1CC(c2ccco2)CC(O)=C1C=Nc1cc(Cl)ccc1O (stereo not given)	-3	-4	-1	69*	45
CCOC(=O)C1C(=O)OC(C)(C)C1C(C)C(=O)c1ccc(C)cc1 (stereo not given)	0	2	0	-59	-52*
CC12COC3(C(=O)Nc4ccccc4)CC1CCC32C (stereo not given)	5	15	-1	1	3
COc1ccc([N+](=O)[O-])cc1NC(=O)CC1SC(=Nc2cccc(C)c2C)N(/N=C/c2cccc(OC)c2OC)C1=O (stereo not given)	5	?	0	4	4
Cc1ccc(O)c(/C=N/NC(=O)CN2CCCC2)c1	-3	-1	15*	-87	-85*
CCc1ccc(N(C(=O)c2csnn2)C(C(=O)NC(C)(C)CC)c2ccccn2)cc1 (stereo not given)	-9	4	2	31	23
COc1ccc2oc(C(=O)OCC(=O)Nc3ccc(NC(C)=O)cc3)c(C)c2c1	2	nt	0	-2	1
CC(=O)n1cc([C@@H]2C=C(C(=O)N3CCOCC3)O[C@H](OCc3ccc(CO)cc3)C2)c2ccccc21	26	2	0	0	4
COc1ccc(S(=O)(=O)N2CCCC(C(=O)NCCC3=CCCCC3)C2)cc1 (stereo not given)	35	-9	0	35	8
CCC(C)(C)n1nnnc1C(c1ccc(C)cc1)N1CCSCC1 (stereo not given)	0	16	0	6	-5
O=C(O)c1ccc(NS(=O)(=O)c2ccc(C(=O)Nc3ccccc3)cc2)cc1	-21	0	0	1	0
COc1ccc(C/C(N)=N/OC(=O)c2cccs2)cc1	4	54	4	22	23
O=[N+]([O-])c1cccc(OCCN2CCC(Cc3ccccc3)CC2)c1	39	?	1	-3	1
SMILES	T cruzi inh	Calb FLC	HIF activator	HSF1 activator	HSF1 inhib
O=C(CCc1ccccc1)NNC(=S)NC(=O)c1ccccc1	-24	110*	0	19	14
CCOc1ccccc1CN1CCN(CC2=Cc3cc(OC)ccc3OC2)CC1CCO (stereo not given)	55*	-5	0	-15	-1
O=C(Nc1ncccc1O)c1ccc2c(c1)OCCO2	-9	0	12*	20	10
COc1cccc(C(=O)NCCS(=O)(=O)NCCc2ccccc2)c1	2	-4	0	59*	34
COc1ccc(C(=O)/C=C2/C(=O)Nc3ccccc32)cc1	-4	10	1	-14	-2
CCc1ccc2c(c1)C(=O)c1ccccc1C2=O	?	-19	3	81*	40
CCOc1cc(/C=C\[N+](=O)[O-])ccc1OCC(=O)Nc1ccccc1C	37	-10	-4	-63	-62*
CN(c1ccccc1)S(=O)(=O)c1nnc(NC(=O)COc2ccccc2F)s1	-13	-25	0	-78	-72*
COCCCNCCCOc1ccc(C(C)(C)c2ccccc2)cc1	58*	1	0	22	-1
CC(C)(C)c1ccc(/C=N/Nc2cccc(C(=O)O)c2)cc1	-5	2	1	-64	-57*
Cc1cc(C)c2c(N)c(-c3nnc(SCc4ccc(Cl)cc4)n3C)sc2n1	12	-1	1	-5	-4
COc1cccc2sc(Nc3nnc(-c4ccc(F)cc4)o3)nc12	43	117*	1	6	4
COc1ccc(S(=O)(=O)N2CCCCC2)cc1NC(=O)Cc1sc(C)nc1-c1ccc(F)cc1	18	-8	0	14	8
COc1ccccc1OC(=O)c1cc(Cl)nc2ccccc12	-12	4	0	nt	nt
C=CCn1c(SCC(=O)N2CCN(CCO)CC2)nc2sc3c(c2c1=O)CCC3	6	-1	0	-3	-4
O=C(Cc1ccccc1)NC(NC(=S)Nc1cc(Cl)ccc1Cl)C(Cl)(Cl)Cl (stereo not given)	-7	10	0	9	-10
Nc1cccc([N+](=O)[O-])c1	-10	-11	0	37	11
Cc1ccsc1/C=N/NC(=O)Nc1ccccc1	4	12	4	58*	25
CCOc1ccc(CN2CCN(Cc3nc(C(C)C)cs3)CC2CCO)cc1 (stereo not given)	58*	-9	0	8	-5
O=C(N/N=C/c1cccc2ccccc12)c1ccccc1Cl	-9	25	2	23	10
CCN(CC(=O)Nc1c(F)cccc1F)C(=O)CNC(=O)C1CCCCC1	-3	3	0	7	-1
COc1ccc(N(C(C)C(=O)N/N=C/c2ccc(OCC(C)C)cc2)S(C)(=O)=O)cc1 (stereo not given)	-1	-1	-1	-3	-7
Cc1cc(NC(=O)c2ccc(C)c(C)c2)no1	-5	7	4	61*	18
COc1ccc(CNc2nc3ccccc3n2CCN2CCCCC2)cc1	14	-3	0	12	3
CCCCN(C)CCCN1C(=O)C2C(C(=O)Nc3cccc(OC)c3)C3C=CC2(O3)C1C(=O)NC1CCCCC1C (stereo not given)	-4	0	0	10	-4
